Calls of active or inactive are those of the source. The rule behind the calls is not given here.
Key:
[1] = test system: Nucleic Acid; assay: Inhibition of transactivation response element RNA-mediated transcription in HIV1 pseudovirions infected in human CEM cells assessed as reduction in luciferase activity incubated 48 hrs post-infection measured after 72 hrs by reporter gene assay; type: cell-based
Method in brief: (§1)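 CEM 12D7 cells (1×10^6 in 1 mL) infected 2 h with VSV-G-pseudotyped NL4-3.Luc.R-E- virions (14 ng p24), washed and cultured. Conjugate added 48 h post-infection. After 76 h, cells lysed and firefly luciferase measured; IC50 calculated. Mean of two independent experiments.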

[2] = test system: CCRF-CEM; assay: Cytotoxicity against human CEM cells assessed as inhibition of [3H]thymidine incorporation at 0.1 and 0.5 mM after 48 hrs by scintillation counting; type: cell-based
Method in brief: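 CEM cells grown with conjugate (0.1 and 0.5 mM, dissolved in DMSO; final DMSO 5%) plus [methyl-3H]thymidine 5 µCi/mL for 48 h. Nucleic acids lysed with 1% NP-40, TCA-precipitated onto glass-fibre filters and scintillation counted. Results given as % of DMSO control, from three independent experiments.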

[3] = test system: Nucleic Acid; assay: Binding affinity to HIV1 32-P labeled transactivation response element RNA assessed as gel mobility shift at compound:RNA ratio of 0.5:1 after 1 hr by gel mobility shift assay; type: nucleic-acid assay; settings: Human immunodeficiency virus 1
Method in brief: (§2)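 10 nM 32P-labelled 82-nt TAR RNA run-off transcript (T7) incubated with conjugate in 50 mM Tris-HCl pH 7.8, 60 mM KCl, 5 mM MgCl2, 1 h at room temperature. Molar ratios of conjugate to RNA were 0–5.0. Samples were run on native 8% polyacrylamide gel in TBE, 100 V, 4 h, room temperature, then PhosphorImager read-out.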

[4] = test system: Nucleic Acid; assay: Inhibition of HIV1 transactivation response element RNA-mediated LTR expression transfected in human CEM cells coexpressing CMV-Tat at 1 uM after 24 hrs by luciferase reporter gene assay; type: cell-based; settings: Human immunodeficiency virus 1, CCRF-CEM
Method in brief: (§3)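 CEM cells (0.5×10^6/well) transfected with pHIV-1 LTR-Luc (2 µg) and pRL-SV40 (500 ng), with or without pCMV-Tat (2 µg). Conjugates added 2 h later, and cells grown in RPMI/10% FBS at 37 °C. At 24 h, dual-luciferase read-out; firefly normalised to Renilla and expressed as % of untreated cells. Mean ± SEM of two independent experiments.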

[5] = test system: Nucleic Acid; assay: Binding affinity to HIV1 32-P labeled transactivation response element RNA at compound:RNA ratio of 1:1 after 1 hr by gel mobility shift assay; type: nucleic-acid assay; settings: Human immunodeficiency virus 1; method in brief: as §2
[6] = test system: Nucleic Acid; assay: Inhibition of transactivation response element RNA-mediated transcription in HIV1 pseudovirions infected in human CEM cells assessed as reduction in luciferase activity at 800 nM incubated 48 hrs post-infection measured after 72 hrs by reporter gene assay; type: cell-based; settings: Human immunodeficiency virus 1, CCRF-CEM; method in brief: as §1
[7] = test system: Nucleic Acid; assay: Inhibition of HIV1 transactivation response element RNA-mediated LTR expression transfected in human CEM cells coexpressing CMV-Tat at 0.1 to 2 uM after 24 hrs by luciferase reporter gene assay; type: cell-based; settings: Human immunodeficiency virus 1, CCRF-CEM; method in brief: as §3
[8] = test system: Nucleic Acid; assay: Induction of HIV1 transactivation response element RNA cleavage; type: nucleic-acid assay; settings: Human immunodeficiency virus 1
[9] = test system: Nucleic Acid; assay: Induction of HIV1 transactivation response element RNA cleavage in presence of metal ion; type: nucleic-acid assay; settings: Human immunodeficiency virus 1
[10] = test system: Nucleic Acid; assay: Effect on HIV1 transactivation response element RNA-mediated LTR expression transfected in human CEM cells at 0.1 to 2 uM after 24 hrs by luciferase reporter gene assay; type: cell-based; settings: Human immunodeficiency virus 1, CCRF-CEM; method in brief: as §3
[11] = Chemical stability of the compound in aqueous HCl solution after 3 days by HPLC analysis; type: physicochemical; settings: buffer, 72 h
Method in brief: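 Conjugate held in 0.1 M aqueous HCl at 37 °C for 3 days. HPLC retention time compared with untreated sample.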

[12] = test system: Nucleic Acid; assay: Inhibition of HIV1 transactivation response element RNA-mediated LTR expression transfected in human CEM cells coexpressing CMV-Tat at 1 and 2 uM after 24 hrs by luciferase reporter gene assay; type: cell-based; settings: Human immunodeficiency virus 1; CCRF-CEM; method in brief: as §3
[13] = test system: CCRF-CEM; assay: Cellular uptake in human CEM cells at 2 uM after overnight incubation; type: ADME, cell-based
[14] = Human immunodeficiency virus 1, CCRF-CEM

CO[C@H]1O[C@H](CN)[C@@H](OCCCCCC(=O)NCCN(CC(=O)NCCN(CC(=O)NCCN(CC(=O)NCCN(CC(=O)NCCN(CC(=O)NCCN(CC(=O)NCCN(CC(=O)NCCN(CC(=O)NCCN(CC(=O)NCCN(CC(=O)NCCN(CC(=O)NCCN(CC(=O)NCCN(CC(=O)NCCN(CC(=O)NCCN(CC(=O)NCCN(CC(N)=O)C(=O)Cn2cc(C)c(=O)[nH]c2=O)C(=O)Cn2ccc(N)nc2=O)C(=O)Cn2cc(C)c(=O)[nH]c2=O)C(=O)Cn2cnc3c(N)ncnc32)C(=O)Cn2cnc3c(=O)[nH]c(N)nc32)C(=O)Cn2cnc3c(N)ncnc32)C(=O)Cn2ccc(N)nc2=O)C(=O)Cn2cc(C)c(=O)[nH]c2=O)C(=O)Cn2ccc(N)nc2=O)C(=O)Cn2cnc3c(=O)[nH]c(N)nc32)C(=O)Cn2cnc3c(=O)[nH]c(N)nc32)C(=O)Cn2cnc3c(N)ncnc32)C(=O)Cn2ccc(N)nc2=O)C(=O)Cn2ccc(N)nc2=O)C(=O)Cn2ccc(N)nc2=O)C(=O)Cn2cc(C)c(=O)[nH]c2=O)[C@H](O)[C@H]1N
IC50 [1, 14]: 800 nM | inhibition [1, 14]: Dose-dependent effect | Activity [2]: Non-toxic | Activity [3]: 50% | inhibition [4]: 75% | Activity [5]: Active | inhibition [6]: 50% | inhibition [7]: Active | Activity [8]: inactive | Activity [9]: inactive | Activity [10]: inactive | Stability [11]: Stable

Cc1cn(CC(=O)N(CCNC(=O)CN(CCNC(=O)CN(CCNC(=O)CN(CCNC(=O)CN(CCNC(=O)CN(CCNC(=O)CN(CCNC(=O)CN(CCNC(=O)CN(CCNC(=O)CN(CCNC(=O)CN(CCNC(=O)CN(CCNC(=O)CN(CCNC(=O)CN(CCNC(=O)CN(CCNC(=O)CN(CCN)C(=O)Cn2cc(C)c(=O)[nH]c2=O)C(=O)Cn2ccc(N)nc2=O)C(=O)Cn2ccc(N)nc2=O)C(=O)Cn2ccc(N)nc2=O)C(=O)Cn2cnc3c(N)ncnc32)C(=O)Cn2cnc3c(=O)[nH]c(N)nc32)C(=O)Cn2cnc3c(=O)[nH]c(N)nc32)C(=O)Cn2ccc(N)nc2=O)C(=O)Cn2cc(C)c(=O)[nH]c2=O)C(=O)Cn2ccc(N)nc2=O)C(=O)Cn2cnc3c(N)ncnc32)C(=O)Cn2cnc3c(=O)[nH]c(N)nc32)C(=O)Cn2cnc3c(N)ncnc32)C(=O)Cn2cc(C)c(=O)[nH]c2=O)C(=O)Cn2ccc(N)nc2=O)CC(N)=O)c(=O)[nH]c1=O
inhibition [12]: inactive

Cc1cn(CC(=O)N(CCNC(=O)CN(CCNC(=O)CN(CCNC(=O)CN(CCNC(=O)CN(CCNC(=O)CN(CCNC(=O)CN(CCNC(=O)CN(CCNC(=O)CN(CCNC(=O)CN(CCNC(=O)CN(CCNC(=O)CN(CCNC(=O)CN(CCNC(=O)CN(CCNC(=O)CN(CCNC(=O)CN(CCNC(=O)CCC(=O)NCCCCCCO[C@@H]2[C@@H](O)[C@H](N)C[C@H](N)[C@H]2O[C@H]2O[C@H](CN)[C@@H](O)[C@H](O)[C@H]2N)C(=O)Cn2cc(C)c(=O)[nH]c2=O)C(=O)Cn2ccc(N)nc2=O)C(=O)Cn2ccc(N)nc2=O)C(=O)Cn2ccc(N)nc2=O)C(=O)Cn2cnc3c(N)ncnc32)C(=O)Cn2cnc3c(=O)[nH]c(N)nc32)C(=O)Cn2cnc3c(=O)[nH]c(N)nc32)C(=O)Cn2ccc(N)nc2=O)C(=O)Cn2cc(C)c(=O)[nH]c2=O)C(=O)Cn2ccc(N)nc2=O)C(=O)Cn2cnc3c(N)ncnc32)C(=O)Cn2cnc3c(=O)[nH]c(N)nc32)C(=O)Cn2cnc3c(N)ncnc32)C(=O)Cn2cc(C)c(=O)[nH]c2=O)C(=O)Cn2ccc(N)nc2=O)CC(N)=O)c(=O)[nH]c1=O
Drug uptake [13]: 30%

— ChEMBL document CHEMBL2163276, “A peptide nucleic acid-aminosugar conjugate targeting transactivation response element of HIV-1 RNA genome shows a high bioavailability in human cells and strongly inhibits tat-mediated transactivation of HIV-1 transcription” (J Med Chem, 2012)
